Assay outcomes from PubChem.
IMP-1 inh – inhibitors of Pseudomonas aeruginosa IMP-1 metallo-beta-lactamase | purified IMP-1, nitrocefin hydrolysis, epi-absorbance fluorescence | inhibition, % at 5.6 µM | 290,000 compounds, 0.45% hits | AID 1556;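 active = inhibition above the mean plus 3 SD of all compounds in the same screening run, cut at about 4.5% in these data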;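 note: 0% = IMP-1 with DMSO and 100% = DMSO wells lacking enzyme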
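System – purified recombinant IMP-1 beta-lactamase · Input – IMP-1 dispensed at 0.2 nM · Timing – 15 min preincubation plus 25 min reaction at 25 °C · Signal – Epi-absorbance fluorescence, 480 nm excitation, 530 nm emission · Measure – percent IMP-1 inhibition derived from blank-referenced optical density · Controls – Enzyme-plus-DMSO low control, enzyme-free DMSO high control · Replication – singlicate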
PHOSPHO1 inh – inhibitors of human PHOSPHO1 phosphatase | Q8TCT1 | recombinant PHOSPHO1, absorbance phosphatase assay | inhibition, % at 13.3 µM | 290,000 compounds, 1.1% hits | AID 1565; in the data active = inhibition above about 60%
VIM-2 inhibitor – blocks Pseudomonas aeruginosa VIM-2 metallo-beta-lactamase | 290,000 compounds, 0.89% hits | inhibition, % at 5.6 µM | purified VIM-2, nitrocefin hydrolysis, epi-absorbance fluorescence;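 active = inhibition above the mean of all tested compounds plus 3 SD, cutoff set per screening run, cut at about 7.5% in these data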;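 note: red hydrolysis product quenches plate fluorescence so inhibitors raise well fluorescence; 0% = enzyme with DMSO and 100% = DMSO without enzyme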
ASAP1 GAP inh – blocks human ASAP1-stimulated Arf1 GTP hydrolysis; inhibition, % at 16.5 µM; GDP FP detection; AID 624377; 360,000 compounds, 0.19% hits; Q9ULH1; in the data active = inhibition above about 25%;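 note: 0% = vehicle with enzyme and substrate and 100% = no enzyme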
ARFGAP1 inh – inhibitors of rat ARFGAP1; Q62848; Arfgap1-stimulated ARF1 GTP hydrolysis, GDP FP detection; inhibition, % at 16.5 µM; 360,000 compounds, 0.26% hits; AID 651572;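 active = inhibition above a per-plate limit, mean inhibition of low control wells plus 3 SD, cut at about 25% in these data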;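 note: 0% = DMSO wells with enzyme and 100% = wells lacking Arfgap1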
Target sequence (Q62848 1-136 limits assumed): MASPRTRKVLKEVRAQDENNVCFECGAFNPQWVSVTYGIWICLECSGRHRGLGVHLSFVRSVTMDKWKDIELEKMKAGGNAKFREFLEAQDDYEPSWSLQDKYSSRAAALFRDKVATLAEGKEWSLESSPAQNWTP
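Repeats: one replicate per compound; assay system: rat Arfgap1 catalytic domain, aa 1-136; times: enzyme reaction 120 min at 25 °C after 20 min preincubation; detection: FP of antibody-bound GDP Alexa 633 tracer, ex 620/em 688 nm; benchmarks: high control wells lacking Arfgap1, low control full reaction with DMSO; reagent: human ARF1(Δ1-17)-GTP substrate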
Calb FLC – affects C. albicans growth with fluconazole. C. albicans CaCi-2 + fluconazole, Alamar Blue growth, 48 h. AID 1979. 300,000 compounds, 0.57% hits. growth inhibition, % (concentration not given with the values);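 active = growth inhibition above about 58% in most replicates, limit read from the data, passing the limit was not always enough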;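 note: all wells also contain fluconazole at 8 µg/ml as a sub-toxic cotreatment; 0% = median of DMSO wells and 100% = median of geldanamycin control wells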
ASAP1 GAP conf – ASAP1 inhibition confirmed | shares compounds with ASAP1 GAP inh | ASAP1-stimulated Arf1 GTPase, GDP fluorescence polarization | inhibition, % at 16.5 µM | 620 compounds, 37% hits | AID 624431;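 active = mean inhibition over triplicates exceeds the hit threshold derived for the earlier primary screening run, cut at about 25% in these data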
ARFGAP1 confirm – confirmation of rat ARFGAP1 inhibitors; shares compounds with ARFGAP1 inh; ARFGAP1-stimulated ARF1 GTP hydrolysis, GDP tracer FP; inhibition, % at 16.5 µM; 890 compounds, 30% hits;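 active = average inhibition over triplicates above the hit cutoff set in the earlier primary screen, cut at about 25% in these data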;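 note: 0% = Arfgap1 plus ARF1-GTP with DMSO and 100% = wells lacking Arfgap1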
Target sequence (Q62848 whole entry, looked up): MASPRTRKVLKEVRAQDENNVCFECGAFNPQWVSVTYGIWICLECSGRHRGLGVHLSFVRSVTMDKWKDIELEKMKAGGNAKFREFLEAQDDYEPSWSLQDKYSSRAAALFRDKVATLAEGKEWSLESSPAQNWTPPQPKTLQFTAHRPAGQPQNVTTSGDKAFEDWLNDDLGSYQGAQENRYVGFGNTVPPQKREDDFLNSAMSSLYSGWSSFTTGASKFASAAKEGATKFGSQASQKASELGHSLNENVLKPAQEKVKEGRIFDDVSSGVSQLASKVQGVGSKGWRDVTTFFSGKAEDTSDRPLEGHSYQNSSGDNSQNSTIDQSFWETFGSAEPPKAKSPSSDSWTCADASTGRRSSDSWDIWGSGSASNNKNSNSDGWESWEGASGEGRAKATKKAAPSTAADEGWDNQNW
An asterisk follows results filed as active; x = not tested or not shown. Compounds with a hit are over-represented: about 2.6% of the library has one in this group of screens.

SMILES	IMP-1 inh	PHOSPHO1 inh	VIM-2 inhibitor	ASAP1 GAP inh	ARFGAP1 inh	Calb FLC	ASAP1 GAP conf	ARFGAP1 confirm
O=C(N/N=C/C=C/c1ccc([N+](=O)[O-])cc1)c1cccs1	-1.9	5.7	-2.6	53.9*	60.3*	2.1	67.5*	65.6*
O=C(c1cc2ccccc2oc1=O)N(c1ccccc1)C1C=CS(=O)(=O)C1 (configuration not stated)	-1.9	-6.2	-1.0	7.1	3.3	-7.6	x	x
Cc1ccccc1/C=N/Nc1ccnc2cc(Cl)ccc12	-3.4	21.1	-3.9	49.5*	91.7*	6.6	93.5*	149.3*
O=[N+]([O-])c1ccc(C=NNC(=S)NN=Cc2ccc([N+](=O)[O-])cc2)cc1	x	x	x	74.2*	24.6*	x	164.2*	181.6*
C(=N\Nc1ncnc2sc3c(c12)CCC3)/c1cccs1	-1.1	35.4	2.0	10.9	11.9	26.8	x	x
CCOC(=O)c1sc2nc(C)nc(NCc3ccc(F)cc3)c2c1C	-1.8	40.5	1.4	-1.4	12.2	-1.2	x	x
CC(=O)Nc1ccc(C(=O)Nc2nc(-c3cccnc3)cs2)cc1	-1.3	6.6	-0.2	28.9*	25.6*	-2.8	52.2*	38.6*
CC(C)c1ccc([C@@H]2O[C@H](CCc3ccccc3)Cc3[nH][nH]c(=O)c32)cc1	x	x	x	28.4*	8.9	x	7.4	x
COc1ccc(CC(=O)NCC2CCN(C(=O)C(=O)c3cc4ccccc4o3)CC2)cc1	x	x	x	-4.5	5.3	x	x	x
Cc1cc2nc(C(C)(C)C)c(Cc3cccc(F)c3)n2c(C)c1Br	x	x	x	2.1	14.0	x	x	x
O=c1[nH]c(Nc2ccccc2)cc2cc(Br)ccc12	x	x	x	36.2*	21.9	3.6	17.7	x
CC(C)C[C@H]1COc2cccc(N3CCCCC3)c2S(=O)(=O)N1	x	x	x	2.2	10.2	x	x	x
CC1=[N+](C)c2ccc3ccccc3c2C1(C)C	-3.6	9.4	-2.0	26.2*	31.2*	22.7	22.4	17.9
COC(=O)[C@]12CCCCC=C1N(Cc1ccc3c(c1)OCO3)C(=O)[C@H](CC(=O)N1CCCCC1)C2	x	x	x	5.3	-5.3	x	x	x
COc1ccc(N2C(=O)c3[nH]nc(-c4ccccc4)c3C2c2ccc(F)cc2)cc1 (configuration not stated)	x	x	x	10.6	3.0	x	x	x
Clc1ccc2c(N/N=C/c3ccc(Br)cc3)ccnc2c1	-3.1	-14.1	-2.0	50.4*	69.1*	3.9	65.0*	96.5*
CCN1CCN(C(c2ccc(C(F)(F)F)cc2)c2ccc3cccnc3c2O)CC1 (configuration not stated)	-3.6	-102.1	-5.3	14.6	-6.3	-2.2	x	x
N#Cc1cccnc1N1CCN(C(C(=O)NC2CCCC2)c2ccc(F)cc2)CC1 (configuration not stated)	x	x	x	2.2	-2.4	x	x	x
COc1cc2c3nnc(-c4ccccc4)c-3cn(Cc3ccccc3F)c2cc1OC	-1.6	-0.4	-0.1	58.5*	36.2*	x	116.2*	36.3*
COc1cc(CN2CCN(c3ncc(Cc4ccccc4)cn3)CC2)cc(OC)c1	x	x	x	7.8	3.0	x	x	x
COc1ccc(/C=N/NC(=O)Cn2c(Cc3ccc(OC)c(OC)c3)nc3ccccc32)cc1OC	-1.1	4.4	-0.5	31.1*	-2.6	-1.1	-0.7	x
COc1cc(/C=N/NC(=O)c2ccc(O)cc2)ccc1OCC(=O)Nc1cccc([N+](=O)[O-])c1	-2.9	7.8	-2.2	30.4*	71.2*	-3.6	42.4*	75.4*
CCNC(=O)COC(=O)C1CCC(=O)N(c2ccc(OC)cc2)C1c1ccc(OC)cc1 (configuration not stated)	-1.0	4.1	-6.8	2.4	-1.2	-3.9	x	x
CCc1cc(=O)oc2cc(C)cc(OC(C)C(=O)NC3CC(C)(C)NC(C)(C)C3)c12 (configuration not stated)	-1.8	32.4	1.7	0.8	-4.3	-11.2	x	x
O=C(CSc1ncnc2scc(-c3ccccc3)c12)N1CCN(Cc2ccc3c(c2)OCO3)CC1	-0.2	-1.8	-2.3	31.3*	10.7	-11.2	46.1*	x
COc1ccc(Cn2cc(CN3CC(N4CCN(CCN(C)C)CC4)CS3(=O)=O)nn2)cc1 (configuration not stated)	x	x	x	-11.4	-13.9	x	x	x
